Screening data: PubChem BioAssay, several laboratories
Only some compounds are listed: those with a hit (about 1.4% of all), similar ones and a draw of the others.
PG9 binder: PG9 antibody binding by small molecule | TR-FRET gp120-PG9 antibody binding | inhibition, % at 6.7 µM | 360,000 compounds, 0.43% hits | AID 624416; in the data active means inhibition above about 8.5%
NR2E3 ag-1: agonists of human nuclear receptor NR2E3; Q9Y5X4; GST-NR2E3/biotin-RetCOR TR-FRET, 1536-well; inhibition of corepressor binding, % at 4.78 µM; 320,000 compounds, 0.12% hits;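 active means percent inhibition above the cutoff of mean plus 3 SD of all tested compounds, set per screening campaign, cut at about 20% in these data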
Target sequence (Q9Y5X4 whole entry, looked up): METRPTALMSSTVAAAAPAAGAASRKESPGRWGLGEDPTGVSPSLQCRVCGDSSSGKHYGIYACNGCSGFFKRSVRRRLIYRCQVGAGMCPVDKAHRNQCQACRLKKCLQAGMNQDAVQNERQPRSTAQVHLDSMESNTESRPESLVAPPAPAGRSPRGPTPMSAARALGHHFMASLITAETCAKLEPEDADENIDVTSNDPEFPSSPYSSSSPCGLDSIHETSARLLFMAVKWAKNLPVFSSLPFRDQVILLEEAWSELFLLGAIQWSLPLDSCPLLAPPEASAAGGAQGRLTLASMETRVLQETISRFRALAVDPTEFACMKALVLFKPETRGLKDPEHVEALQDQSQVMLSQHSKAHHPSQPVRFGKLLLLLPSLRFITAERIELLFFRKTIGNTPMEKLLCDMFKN
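Test system – NR2E3–RetCOR corepressor complex · Quantity – NR2E3 fusion 1.35 nM · Buffer or medium – Tris pH 7.5 · Incubation – Compound–protein incubation for 5 h at 4 °C · Technique – TR-FRET, Eu(K)-anti-GST donor, streptavidin-D2 acceptor, ex 340, em 617/671 nm · Evaluation – percent inhibition of 671/617 nm emission ratio versus biotin and DMSO controls · Plate – 1536-well format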
NR2E3 ag-2: human photoreceptor-specific nuclear receptor agonism; Q9Y5X4; CHO-S Gal4-NCOR/VP16-NR2E3 two-hybrid, luciferase; inhibition of corepressor binding, % at 3.98 µM; 360,000 compounds, 0.35% hits; AID 602229;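 active means inhibition above the mean of all tested compounds plus 3 SD, cut at about 70% in these data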;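 further: higher means lower luciferase signal from less NR2E3 corepressor binding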
Rev-erbA mod: Rev-erb alpha (human) modulation; P20393; Rev-erbα–FITC-DNA binding, fluorescence polarization, 90 min; activity, % at 10 µM; 370,000 compounds, 0.79% hits; AID 1259318;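 active means activity above about 14%, limit read from the data; passing the limit was not always enough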
NR2E3 ag confirm: NR2E3 agonism confirmed in two-hybrid assay; shares compounds with NR2E3 ag-2; CHO-S mammalian two-hybrid NR2E3-NCOR, luciferase luminescence; inhibition, % at 3.98 µM; 2,300 compounds, 51% hits;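 active means average inhibition above a cutoff equal to the mean inhibition of all tested compounds plus one SD, cut at about 70% in these data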
VP16 counter: reduces GAL4-VP16 reporter signal in NR2E3 counterscreen | shares compounds with NR2E3 ag-2 | CHO-S GAL4-VP16 luciferase reporter, luminescence | inhibition, % at 3.98 µM | 2,300 compounds, 29% hits;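 active means mean inhibition above a cutoff equal to the average over all tested compounds plus one standard deviation, cut at about 70% in these data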;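 further: luciferase from a UAS reporter driven by GAL4-VP16 transactivation; higher means less reporter light so more repression of VP16 activity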
Numbers stand for hits.

CN(c1ccccc1)S(=O)(=O)c1ccc(Cl)c(C(=O)Nc2ccncc2)c1 was read as PG9 binder inactive, NR2E3 ag-1 inactive, NR2E3 ag-2 76, Rev-erbA mod inactive, NR2E3 ag confirm inactive and VP16 counter inactive.
For CSCc1cc(C(=O)NCCN2CCOCC2)c(N)s1 the results were PG9 binder inactive and Rev-erbA mod inactive.
CCc1c(C)nc2ncnn2c1NCCc1ccc(OC)cc1 was read as PG9 binder inactive, NR2E3 ag-1 inactive, NR2E3 ag-2 84, Rev-erbA mod inactive, NR2E3 ag confirm 89 and VP16 counter inactive.
`CSc1nc(N)nc2c1ncn2CC(=O)N1CCN(Cc2c(C)cc(C)cc2C)CC1` gave PG9 binder inactive, NR2E3 ag-2 80, Rev-erbA mod inactive, NR2E3 ag confirm inactive and VP16 counter inactive.
For CCOc1ccc(CN(C)Cc2cc(=O)oc3c(C)c(C)ccc23)cc1OC the results were PG9 binder inactive, NR2E3 ag-2 86, Rev-erbA mod inactive, NR2E3 ag confirm 88 and VP16 counter 81.
For CCN(CC)c1ccc(C(=C2C=CC(=[N+](CC)CC)C=C2)c2ccc(N(CC)CC)cc2)cc1 the results were PG9 binder inactive, NR2E3 ag-2 101, Rev-erbA mod inactive, NR2E3 ag confirm 99 and VP16 counter 92.
Screening CCOC(=O)c1cccc(NC(=O)CCCn2c(=O)c3cccn3c3cccnc32)c1 returned PG9 binder inactive, NR2E3 ag-1 inactive, NR2E3 ag-2 inactive and Rev-erbA mod inactive.
`Cc1ccc(Cc2cnc(N3C(=N)SC(c4ccccc4)C3=O)s2)cc1` (centres undefined) gave PG9 binder inactive, NR2E3 ag-1 inactive, NR2E3 ag-2 inactive and Rev-erbA mod inactive.
For COCCN1CCC(CNCc2cn[nH]c2-c2ccc(C)c(C)c2)C1 (centres undefined) the results were PG9 binder inactive, NR2E3 ag-1 inactive, NR2E3 ag-2 inactive and Rev-erbA mod inactive.
Screening COc1ccc(C(=O)NCc2ccccc2)cc1Br returned PG9 binder inactive, NR2E3 ag-1 inactive, NR2E3 ag-2 inactive and Rev-erbA mod inactive.
Screening COc1ccc(NC(=O)/C(Cl)=C(/Cl)S(=O)Cc2ccccc2)cn1 (centres undefined) returned PG9 binder inactive, NR2E3 ag-1 inactive, NR2E3 ag-2 90, Rev-erbA mod inactive, NR2E3 ag confirm 95 and VP16 counter inactive.
Screening COc1ccc(S(=O)(=O)N2CCN(c3ccc(C)cc3C)CC2)cc1OC returned PG9 binder inactive, NR2E3 ag-1 inactive, NR2E3 ag-2 inactive, Rev-erbA mod inactive, NR2E3 ag confirm 74 and VP16 counter inactive.
`C=CS(=O)(=O)c1ccc(Oc2ccc(S(=O)(=O)C=C)cc2)cc1` gave PG9 binder inactive, NR2E3 ag-1 inactive, NR2E3 ag-2 91, Rev-erbA mod inactive, NR2E3 ag confirm inactive and VP16 counter inactive.
Nc1ccc(Oc2ccccc2-c2ccccc2)cc1 was read as PG9 binder inactive, NR2E3 ag-1 inactive, NR2E3 ag-2 inactive, Rev-erbA mod inactive, NR2E3 ag confirm inactive and VP16 counter inactive.
`CS(=O)(=O)c1ccccc1C(=O)N1CCN(S(=O)(=O)c2ccc(C3CCCCC3)cc2)CC1` gave PG9 binder inactive, NR2E3 ag-2 inactive, Rev-erbA mod inactive, NR2E3 ag confirm inactive and VP16 counter inactive.
`CCOc1cc(N2CCOCC2)c(OCC)cc1NC(=O)c1[nH]c(C)c(C(C)=O)c1C` gave PG9 binder inactive, NR2E3 ag-1 inactive, NR2E3 ag-2 inactive and Rev-erbA mod inactive.
CN(c1ccc(F)cc1)S(=O)(=O)c1ccc(Cl)c(C(=O)Nc2ccncc2)c1 was read as PG9 binder inactive, NR2E3 ag-1 inactive, NR2E3 ag-2 87, Rev-erbA mod inactive, NR2E3 ag confirm inactive and VP16 counter inactive.
`Cc1sc2nc(SCC(=O)N3CCCC3)[nH]c(=O)c2c1C` gave PG9 binder inactive, NR2E3 ag-1 inactive, NR2E3 ag-2 inactive and Rev-erbA mod inactive.
`O=C(OCc1cc2ccccc2[nH]c1=O)c1ccc([N+](=O)[O-])cc1` gave PG9 binder inactive, NR2E3 ag-1 inactive, NR2E3 ag-2 inactive and Rev-erbA mod inactive.
`O=C(COc1ccccc1O)NNc1ccccc1` gave PG9 binder inactive, NR2E3 ag-1 inactive, NR2E3 ag-2 inactive, Rev-erbA mod inactive, NR2E3 ag confirm inactive and VP16 counter inactive.
`Cc1cc(C)cc(NS(=O)(=O)c2ccc(-c3cnc(C4CC4)o3)cc2)c1` gave PG9 binder inactive, NR2E3 ag-1 inactive, NR2E3 ag-2 inactive, Rev-erbA mod inactive, NR2E3 ag confirm inactive and VP16 counter inactive.
`Cc1nn(C(C)(C)C)c(C)c1/C=N/OC(=O)Nc1ccc(Cl)cc1` gave PG9 binder inactive, NR2E3 ag-1 inactive, NR2E3 ag-2 97, Rev-erbA mod inactive, NR2E3 ag confirm inactive and VP16 counter 91.
Screening CCC(C)(C)C(=O)O[C@H]1C[C@@H](C)C=C2C=C[C@H](C)[C@H](CC[C@@H]3C[C@@H](O)CC(=O)O3)[C@H]21 returned PG9 binder inactive, NR2E3 ag-1 inactive, NR2E3 ag-2 inactive, Rev-erbA mod inactive, NR2E3 ag confirm 86 and VP16 counter inactive.
`Cc1ccccc1NC(=O)c1c(C)nc(SCC(=O)OCc2ccccc2)c(C#N)c1-c1ccc(F)cc1` gave PG9 binder inactive, NR2E3 ag-1 inactive, NR2E3 ag-2 inactive and Rev-erbA mod inactive.
For Cc1cc(C(=O)COc2cccnc2[N+](=O)[O-])c(C)n1-c1ccccc1 the results were PG9 binder inactive, NR2E3 ag-1 inactive, NR2E3 ag-2 71, Rev-erbA mod inactive, NR2E3 ag confirm 72 and VP16 counter inactive.
`CC(=O)c1ccc(N2CCN(C(=O)CN(C)S(=O)(=O)c3cnc[nH]3)CC2)cc1` gave PG9 binder inactive, NR2E3 ag-1 inactive and NR2E3 ag-2 inactive.
`O=C(O)c1ccccc1C(=O)OC1CC2CCC1C2` (centres undefined) gave PG9 binder inactive, NR2E3 ag-2 inactive and Rev-erbA mod inactive.
For O=S(=O)(Nc1ccccc1)c1ccc(-c2cnc(C3CC3)o2)cc1 the results were PG9 binder inactive, NR2E3 ag-1 inactive, NR2E3 ag-2 inactive and Rev-erbA mod inactive.
For CC1C(=O)C(C)C(c2cc(Br)ccc2O)NC1c1cc(Br)ccc1O (centres undefined) the results were PG9 binder inactive, NR2E3 ag-2 inactive and Rev-erbA mod inactive.
For CCOc1cccc(CN2CCC(N3CCC(C(=O)NCC4CCCO4)CC3)CC2)c1 (centres undefined) the results were PG9 binder inactive, NR2E3 ag-1 inactive, NR2E3 ag-2 inactive and Rev-erbA mod inactive.
`COc1ccc(OCC(=O)Nc2ccc3c(c2)n(C)c(=O)n3C)cc1` gave PG9 binder inactive, NR2E3 ag-1 inactive, NR2E3 ag-2 inactive and Rev-erbA mod inactive.
